{"data": "Assay results gathered from unrelated publications", "target": "BMP-2-inducible protein kinase (BMP2K, Homo sapiens, UniProt Q9NSY1)", "note": "Lines come from different studies, so protocols differ."}
{"SMILES": "C[C@]1(O)CCCN(c2nc(Nc3ccc(S(=O)(=O)N[C@H]4CC[C@H](CN5CCN(c6ccc(C7CCC(=O)NC7=O)cc6F)CC5)CC4)cc3Cl)ncc2C(F)(F)F)C1 (some centres unmarked)", "observed": "binding", "technique": "competition with immobilised ligand", "concentration": "1 µM", "quantity": "remaining binding", "result": "99%"}
{"SMILES": "CC#CC(=O)N1CCC[C@H]1c1nc(-c2ccc(C(=O)Nc3ccccn3)cc2)c2c(N)nccn12", "observed": "enzyme activity", "action": "inhibitor", "concentration": "1 µM", "quantity": "inhibition", "result": "26%"}
{"SMILES": "COc1ccc2oc(-c3ccc4nc(N)oc4c3)c/c(=N\\c3ccccc3NC(=O)CCN)c2c1", "observed": "binding", "concentration": "1 µM", "quantity": "remaining binding", "result": "105%"}
{"SMILES": "COc1ccc2[nH]c3c4[nH]c5ccc(OC)cc5c4c4c(c3c2c1)C(=O)NC4=O", "observed": "binding", "concentration": "1 µM", "quantity": "remaining binding", "result": "76%"}
{"SMILES": "CNS(=O)(=O)c1ccc(Nc2ncc(C(F)(F)F)c(N3CCC[C@](C)(O)C3)n2)c(C)c1", "observed": "binding", "technique": "competition with immobilised ligand", "concentration": "1 µM", "quantity": "remaining binding", "result": "79%"}
{"SMILES": "CCCCC(=O)Nc1ccc(-c2ccc3ncn(CCC)c(=O)c3c2)cn1", "observed": "binding", "technique": "competition with immobilised ligand", "concentration": "0.5 µM", "quantity": "remaining binding", "result": "98%"}
{"SMILES": "C[C@H]1CC[C@H](n2c3cnccc3c3cnc(Nc4ccc5c(n4)CCN(C(=O)CO)C5)nc32)CC1", "observed": "cell-free assay", "concentration": "1 µM", "quantity": "remaining signal", "result": "17%"}
{"SMILES": "C=CC(=O)N1CCC[C@@H](n2nc(-c3ccc(Oc4ccccc4)cc3)c3c(N)ncnc32)C1", "observed": "enzyme activity", "action": "inhibitor", "concentration": "1 µM", "quantity": "inhibition", "result": "17%"}
